Values after ≈ are worked out from the molar mass of the structure shown.
Assays:
[1] = system: Bifidobacterium animalis; experiment: Antimicrobial activity against Bifidobacterium animalis ATCC 27536; format: functional
Outline: (§1)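 Broth microdilution in MRS plus 0.05% L-cysteine-HCl. Mid-log culture adjusted to OD650 0.1, giving about 2.5 × 10^4 to 5.0 × 10^4 CFU/well, then added to twofold serial dilutions of agent. Plates incubated anaerobically at 37°C for 18 h and read at OD650. MIC is the lowest concentration matching the uninoculated blank OD, taken as the median of four repeats.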

[2] = system: Bifidobacterium bifidum; experiment: Antimicrobial activity against Bifidobacterium bifidum R0071; format: functional; outline: as §1
[3] = system: Bifidobacterium bifidum; experiment: Antimicrobial activity against Bifidobacterium bifidum ATCC 15696; format: functional; outline: as §1
[4] = system: Bifidobacterium bifidum; experiment: Antimicrobial activity against Bifidobacterium bifidum BB12; format: functional; outline: as §1
[5] = system: Bifidobacterium breve; experiment: Antimicrobial activity against Bifidobacterium breve ATCC 15700; format: functional; outline: as §1
[6] = Antimicrobial activity against Bifidobacterium infantis ATCC 15697; format: functional, Bifidobacterium longum subsp. infantis; conditions: Bifidobacterium longum; outline: as §1
[7] = system: Bifidobacterium longum; experiment: Antimicrobial activity against Bifidobacterium longum ATCC 15708; format: functional; outline: as §1
[8] = system: Bifidobacterium longum; experiment: Antimicrobial activity against Bifidobacterium longum R0175; format: functional; outline: as §1
[9] = system: Bifidobacterium longum; experiment: Antimicrobial activity against Bifidobacterium longum P/N 601377; format: functional; outline: as §1
[10] = system: Bifidobacterium pseudolongum; experiment: Antimicrobial activity against Bifidobacterium pseudolongum ATCC 25562; format: functional; outline: as §1
[11] = system: Bifidobacterium thermophilum; experiment: Antimicrobial activity against Bifidobacterium thermophilum ATCC 25866; format: functional; outline: as §1
[12] = system: Bifidobacterium breve; experiment: Antimicrobial activity against Bifidobacterium breve R0070; format: functional; outline: as §1
[13] = system: Bifidobacterium animalis; experiment: Antimicrobial activity against 60 min 1 M HCl-stressed Bifidobacterium animalis ATCC 27536 after 18 hrs; format: functional
Outline: (§2)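 Mid-log MRS culture pelleted and resuspended in MRS broth brought to pH 2.0 with 1 M HCl, held anaerobically at 37°C for 60 min, then subcultured in MRS (pH 6.5) for 24 h anaerobically before MIC testing by broth microdilution (as for unstressed cells). Table footnote gives 18 h anaerobic regrowth after the stress. MIC is the median of four repetitions.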

[14] = system: Bifidobacterium bifidum; experiment: Antimicrobial activity against 60 min 1 M HCl-stressed Bifidobacterium bifidum R0071 after 18 hrs; format: functional; outline: as §2
[15] = system: Bifidobacterium bifidum; experiment: Antimicrobial activity against 60 min 1 M HCl-stressed Bifidobacterium bifidum BB12 after 18 hrs; format: functional; outline: as §2
[16] = system: Bifidobacterium breve; experiment: Antimicrobial activity against 60 min 1 M HCl-stressed Bifidobacterium breve ATCC 15700 after 18 hrs; format: functional; outline: as §2
[17] = system: Bifidobacterium breve; experiment: Antimicrobial activity against 60 min 1 M HCl-stressed Bifidobacterium breve R0070 after 18 hrs; format: functional; outline: as §2
[18] = Antimicrobial activity against 60 min 1 M HCl-stressed Bifidobacterium infantis ATCC 15697 after 18 hrs; format: functional, Bifidobacterium longum subsp. infantis; conditions: Bifidobacterium longum; outline: as §2
[19] = system: Bifidobacterium longum; experiment: Antimicrobial activity against 60 min 1 M HCl-stressed Bifidobacterium longum ATCC 15707 after 18 hrs; format: functional; outline: as §2
[20] = system: Bifidobacterium longum; experiment: Antimicrobial activity against 60 min 1 M HCl-stressed Bifidobacterium longum R0175 after 18 hrs; format: functional; outline: as §2
[21] = system: Bifidobacterium longum; experiment: Antimicrobial activity against 60 min 1 M HCl-stressed Bifidobacterium longum P/N 601377 after 18 hrs; format: functional; outline: as §2
[22] = system: Bifidobacterium pseudolongum; experiment: Antimicrobial activity against 60 min 1 M HCl-stressed Bifidobacterium pseudolongum ATCC 25562 after 18 hrs; format: functional; outline: as §2
[23] = system: Bifidobacterium thermophilum; experiment: Antimicrobial activity against 60 min 1 M HCl-stressed Bifidobacterium thermophilum ATCC 25866 after 18 hrs; format: functional; outline: as §2
[24] = system: Bifidobacterium animalis; experiment: Antimicrobial activity against 90 mins oxgall-stressed Bifidobacterium animalis ATCC 27536 after 18 hrs; format: functional
Outline: (§3)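 Cells pelleted from mid-log MRS culture and resuspended in MRS (initial pH 6.5) with 0.3% (wt/vol) oxgall for 90 min anaerobically at 37°C. They were then regrown in MRS pH 6.5 for 24 h (footnote: 18 h) anaerobically and tested for MIC by the same broth microdilution assay. Median of four repetitions.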

[25] = system: Bifidobacterium bifidum; experiment: Antimicrobial activity against 90 mins oxgall-stressed Bifidobacterium bifidum R0071 after 18 hrs; format: functional; outline: as §3
[26] = system: Bifidobacterium bifidum; experiment: Antimicrobial activity against 90 mins oxgall-stressed Bifidobacterium bifidum ATCC 15696 after 18 hrs; format: functional; outline: as §3
[27] = system: Bifidobacterium bifidum; experiment: Antimicrobial activity against 90 mins oxgall-stressed Bifidobacterium bifidum BB12 after 18 hrs; format: functional; outline: as §3
[28] = system: Bifidobacterium breve; experiment: Antimicrobial activity against 90 mins oxgall-stressed Bifidobacterium breve ATCC 15700 after 18 hrs; format: functional; outline: as §3
[29] = system: Bifidobacterium breve; experiment: Antimicrobial activity against 90 mins oxgall-stressed Bifidobacterium breve R0070 after 18 hrs; format: functional; outline: as §3
[30] = Antimicrobial activity against 90 mins oxgall-stressed Bifidobacterium infantis ATCC 15697 after 18 hrs; format: functional, Bifidobacterium longum subsp. infantis; conditions: Bifidobacterium longum; outline: as §3
[31] = system: Bifidobacterium longum; experiment: Antimicrobial activity against 90 mins oxgall-stressed Bifidobacterium longum ATCC 15707 after 18 hrs; format: functional; outline: as §3
[32] = system: Bifidobacterium longum; experiment: Antimicrobial activity against 90 mins oxgall-stressed Bifidobacterium longum ATCC 15708 after 18 hrs; format: functional; outline: as §3
[33] = system: Bifidobacterium longum; experiment: Antimicrobial activity against Bifidobacterium longum ATCC 15707; format: functional; outline: as §1
[34] = system: Bifidobacterium longum; experiment: Antimicrobial activity against 90 mins oxgall-stressed Bifidobacterium longum R0175 after 18 hrs; format: functional; outline: as §3
[35] = system: Bifidobacterium longum; experiment: Antimicrobial activity against 90 mins oxgall-stressed Bifidobacterium longum P/N 601377 after 18 hrs; format: functional; outline: as §3
[36] = system: Bifidobacterium pseudolongum; experiment: Antimicrobial activity against 90 mins oxgall-stressed Bifidobacterium pseudolongum ATCC 25562 after 18 hrs; format: functional; outline: as §3
[37] = system: Bifidobacterium thermophilum; experiment: Antimicrobial activity against 90 mins oxgall-stressed Bifidobacterium thermophilum ATCC 25866 after 18 hrs; format: functional; outline: as §3
[38] = system: Bifidobacterium animalis; experiment: Antimicrobial activity against 90 mins hydrogen peroxide-stressed Bifidobacterium animalis ATCC 27536 after 18 hrs; format: functional
Outline: (§4)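 Stress applied for 90 min at 37°C under anaerobic conditions, using MRS (initial pH 6.5) containing H2O2 at each strain's own inhibitory concentration. The H2O2 level was set beforehand by microplate tolerance testing. Challenged cells were regrown in MRS for 24 h (footnote: 18 h) before MIC testing by broth microdilution. Median of four repetitions.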

[39] = system: Bifidobacterium bifidum; experiment: Antimicrobial activity against 90 mins hydrogen peroxide-stressed Bifidobacterium bifidum R0071 after 18 hrs; format: functional; outline: as §4
[40] = system: Bifidobacterium bifidum; experiment: Antimicrobial activity against 90 mins hydrogen peroxide-stressed Bifidobacterium bifidum BB12 after 18 hrs; format: functional; outline: as §4
[41] = system: Bifidobacterium breve; experiment: Antimicrobial activity against 90 mins hydrogen peroxide-stressed Bifidobacterium breve ATCC 15700 after 18 hrs; format: functional; outline: as §4
[42] = system: Bifidobacterium breve; experiment: Antimicrobial activity against 90 mins hydrogen peroxide-stressed Bifidobacterium breve R0070 after 18 hrs; format: functional; outline: as §4
[43] = system: Bifidobacterium longum; experiment: Antimicrobial activity against 90 mins hydrogen peroxide-stressed Bifidobacterium longum ATCC 15707 after 18 hrs; format: functional; outline: as §4
[44] = system: Bifidobacterium longum; experiment: Antimicrobial activity against 90 mins hydrogen peroxide-stressed Bifidobacterium longum ATCC 15708 after 18 hrs; format: functional; outline: as §4
[45] = system: Bifidobacterium longum; experiment: Antimicrobial activity against 90 mins hydrogen peroxide-stressed Bifidobacterium longum R0175 after 18 hrs; format: functional; outline: as §4
[46] = system: Bifidobacterium longum; experiment: Antimicrobial activity against 90 mins hydrogen peroxide-stressed Bifidobacterium longum P/N 601377 after 18 hrs; format: functional; outline: as §4
[47] = system: Bifidobacterium thermophilum; experiment: Antimicrobial activity against 90 mins hydrogen peroxide-stressed Bifidobacterium thermophilum ATCC 25866 after 18 hrs; format: functional; outline: as §4

## NC[C@@H]1O[C@H](O[C@H]2[C@@H](O)[C@H](O[C@@H]3[C@@H](O)[C@H](N)C[C@H](N)[C@H]3O[C@H]3O[C@H](CO)[C@@H](O)[C@H](O)[C@H]3N)O[C@@H]2CO)[C@H](N)[C@@H](O)[C@@H]1O [PAROMOMYCIN]
[1]
  MIC: 250 µg/mL (≈ 406 µM)
[2]
  MIC: 250 µg/mL (≈ 406 µM)
[3]
  MIC: 250 µg/mL (≈ 406 µM)
[4]
  MIC: 250 µg/mL (≈ 406 µM)
[5]
  MIC: 250 µg/mL (≈ 406 µM)
[6]
  MIC: 250 µg/mL (≈ 406 µM)
[7]
  MIC: 250 µg/mL (≈ 406 µM)
[8]
  MIC: 250 µg/mL (≈ 406 µM)
[9]
  MIC: 250 µg/mL (≈ 406 µM)
[10]
  MIC: 250 µg/mL (≈ 406 µM)
[11]
  MIC: 250 µg/mL (≈ 406 µM)
[12]
  MIC: 250 µg/mL (≈ 406 µM)
[13]
  MIC: 500 µg/mL (≈ 812 µM)
[14]
  MIC: 250 µg/mL (≈ 406 µM)
[15]
  MIC: 125 µg/mL (≈ 203 µM)
[16]
  MIC: 125 µg/mL (≈ 203 µM)
[17]
  MIC: 250 µg/mL (≈ 406 µM)
[18]
  MIC: 250 µg/mL (≈ 406 µM)
[19]
  MIC: 500 µg/mL (≈ 812 µM)
[20]
  MIC: 250 µg/mL (≈ 406 µM)
[21]
  MIC: 250 µg/mL (≈ 406 µM)
[22]
  MIC: 250 µg/mL (≈ 406 µM)
[23]
  MIC: 500 µg/mL (≈ 812 µM)
[24]
  MIC: 125 µg/mL (≈ 203 µM)
[25]
  MIC: 125 µg/mL (≈ 203 µM)
[26]
  MIC: 500 µg/mL (≈ 812 µM)
[27]
  MIC: 250 µg/mL (≈ 406 µM)
[28]
  MIC: 250 µg/mL (≈ 406 µM)
[29]
  MIC: 125 µg/mL (≈ 203 µM)
[30]
  MIC: 500 µg/mL (≈ 812 µM)
[31]
  MIC: 125 µg/mL (≈ 203 µM)
[32]
  MIC: 500 µg/mL (≈ 812 µM)
[33]
  MIC: 250 µg/mL (≈ 406 µM)
[34]
  MIC: 125 µg/mL (≈ 203 µM)
[35]
  MIC: 62.5 µg/mL (≈ 102 µM)
[36]
  MIC: 500 µg/mL (≈ 812 µM)
[37]
  MIC: 250 µg/mL (≈ 406 µM)
[38]
  MIC: 500 µg/mL (≈ 812 µM)
[39]
  MIC: 125 µg/mL (≈ 203 µM)
[40]
  MIC: 500 µg/mL (≈ 812 µM)
[41]
  MIC: 500 µg/mL (≈ 812 µM)
[42]
  MIC: 250 µg/mL (≈ 406 µM)
[43]
  MIC: 500 µg/mL (≈ 812 µM)
[44]
  MIC: 250 µg/mL (≈ 406 µM)
[45]
  MIC: 250 µg/mL (≈ 406 µM)
[46]
  MIC: 125 µg/mL (≈ 203 µM)
[47]
  MIC: 500 µg/mL (≈ 812 µM)

From ChEMBL document CHEMBL1142148, “Antibiotic susceptibility profile of bifidobacteria as affected by oxgall, acid, and hydrogen peroxide stress” (2007)
